Measurements reported in article PMC7442688 (Nature chemical biology, 2020).

Molecular target: T1, purified mLYPLAL1 (Mus musculus, UniProt Q3UFF7)
T1 sequence (Q3UFF7 1-239): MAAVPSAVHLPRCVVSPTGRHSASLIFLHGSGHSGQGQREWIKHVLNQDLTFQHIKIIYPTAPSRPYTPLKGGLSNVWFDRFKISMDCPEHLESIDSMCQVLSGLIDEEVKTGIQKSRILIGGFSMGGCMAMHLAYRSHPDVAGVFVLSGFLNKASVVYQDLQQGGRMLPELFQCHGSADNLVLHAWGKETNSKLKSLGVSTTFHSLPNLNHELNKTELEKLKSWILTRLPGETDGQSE
Assay: NanoDSF thermal stability assay
Assay type: binding
Details: recombinant mLYPLAL1
Procedure, shortened: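 Purified mouse LYPLAL1 (2.3 μM final) in PBS pH 7.4 with varying test compound concentrations (2% DMSO final) in capillaries. Intrinsic-fluorescence nanoDSF over a 20–95°C ramp at 1°C/min. Kd estimated by isothermal analysis of the unfolding data.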

effect on thermal stability of mLYPLAL1: not seen
SMILES: COc1ccc(S(=O)(=O)n2nc(NCc3ccc(Cl)cc3)nc2N)cc1 [Compound 80, 3-(4-chlorobenzyl)amino-1-((4-methoxyphenyl)sulfonyl)-5-amino-1H-1,2,4-triazole]
